Published values collected from several papers.
Compare with care: the assays were run in different laboratories.
Matrix: plasma

| Compound | system | setting | endpoint | result |
| --- | --- | --- | --- | --- |
| CCNC(=O)c1nc(-c2ccc3[nH]c(-c4nc(C)no4)cc3c2)c(C)[nH]1 | Sprague-Dawley rat | oral, 10 mg/kg | AUC | 10.3 µM·h |
| N#Cc1[nH]nnc1-c1cc(Cl)cc(/C=C/c2cccc(C(F)(F)F)c2)c1 | male Sprague-Dawley rat | oral, 10 mg/kg | AUC | 16700 ng·h/mL |
| N#Cc1ccc(Nc2nc(N)cc(Oc3c(F)cc(-c4ccc(C#N)cc4)cc3F)n2)cc1 | Sprague-Dawley rat | oral, 5 mg/kg | AUC | 100 ng·h/mL |
| O=C1N(Cc2ccccc2Cl)c2ccccc2C12NN=C(c1ccccc1)S2 (centres unmarked) | Sprague-Dawley rat | oral, 40 mg/kg | AUC | 2820 ng·h/mL |
| Cc1noc(-c2cc3cc(-c4nc(C(=O)NCc5ccncc5)[nH]c4C)ccc3[nH]2)n1 | Sprague-Dawley rat | oral, 10 mg/kg | AUC | 11.1 µM·h |
| C=CC(=O)N1CC2CC(n3nc(-c4ccc(C(=O)Nc5ccccn5)cc4)c4c(N)ncnc43)CC2C1 (centres unmarked) | male Wistar rat | oral, 300 mg/kg | AUC(0-t) | 80700 ng·h/mL |
| N#Cc1[nH]nnc1-c1cccc(-c2cc(F)cc(C(F)(F)F)c2)c1 | male Sprague-Dawley rat | oral, 10 mg/kg | AUC | 68200 ng·h/mL |
| CCOC(=O)[C@@]12C[C@@H]1[C@@H](n1ccc3c(NC)nc(C#Cc4ccc(Cl)s4)nc31)[C@H](O)[C@@H]2O | male Sprague-Dawley rat | intravenous, 0.5 mg/kg | AUC(0-inf) | 31.1 ng·h/mL |
| CCc1cc(C(=O)NC)c2nccc(N3CCc4c(cc(Cn5ccnc5)cc4-c4cn(C)nc4C(F)(F)F)C3=O)c2c1 | male Sprague-Dawley rat | oral, 100 mg/kg, single dose | AUC(0-t) | 37200 ng·h/mL |
| COc1cc2c3c(n(CCCN4CCOCC4)c(=O)c2cc1OC)-c1cc2c(cc1C3=O)OCO2 | female Fischer 344 rat | intravenous, 12 mg/m², single dose | AUC(0-inf) | 403 ng·h/mL |
| Oc1c(Br)cc(Cl)c2cccnc12 | Sprague-Dawley rat | oral, 20 mg/kg | AUC(0-inf) | 4500 ng·h/mL |
